Values after ≈ are worked out from the molar mass of the structure shown. Active and inactive are the calls of the source. No cut-off for these calls is given here.
Assays:
[1] = Half life in CD1 mouse liver microsomes at 1 uM incubated for 60 mins under shaking condition by LC-MS/MS analysis; assay type: ADME, Microsome
Outline: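 Metabolic stability in mouse liver microsomes with test compound at 1 μM; result expressed as t1/2 (min).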

MDA-MB-468 = assay: Antiproliferative activity against human MDA-MB-468 cells assessed as cell viability at 10 uM after 48 hrs by celltiter-glo 2D luminescent assay relative to control; assay type: functional; details: read-out: Activity
Outline: (§1)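 2D CellTiter-Glo luminescent viability screen, single 10 μM compound concentration, in MDA-MB-468, MDA-MB-231 and MCF7 breast cancer cells and in normal human dermal fibroblasts; output reported as percent of viable cells.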

MCF7 [2] = assay: Antiproliferative activity against human MCF7 cells assessed as reduction in cell viability after 48 hrs by celltiter-glo 3D luminescent assay; assay type: functional, cell-based; details: MCF7, 48 h
Outline: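 MCF7 cells grown in 3D culture, viability read by CellTiter-Glo 3D luminescence; dose–response curves run up to 15 μM to derive IC50.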

[3] = biological target: T1, PI3-kinase p110-alpha/p85-alpha (Homo sapiens) (UniProt P27986+P42336); assay: Inhibition of human PI3K p110alpha/p85alpha at 10 uM using PIP2 as substrate incubated for 10 mins followed by ATP addition and measured after 30 mins in presence of 10 uM ATP by HTRF assay; assay type: protein-complex assay
MCF7 [4] = assay: Antiproliferative activity against human MCF7 cells assessed as cell viability at 10 uM after 48 hrs by celltiter-glo 2D luminescent assay relative to control; assay type: functional; details: read-out: Activity; outline: as §1
[5] = biological target: T2, Serine/threonine-protein kinase mTOR (Homo sapiens, UniProt P42345); assay: Inhibition of human mTOR at 10 uM using 4EBP1 as substrate after 120 mins by [gamma-33P]-ATP assay
Outline: (§2)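 Single-point kinase screen by HotSpot radioisotope filter binding assay; compound at 10 μM with 10 μM ATP, reported as percent inhibition of PI3Kα and mTOR.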

[6] = Cytotoxicity against human primary fibroblasts assessed as cell viability at 10 uM after 48 hrs by celltiter-glo 2D luminescent assay relative to control; assay type: cell-based, Fibroblast; details: read-out: Activity; outline: as §1
[7] = Kinetic aqueous solubility of compound in 2% DMSO/Phosphate buffer saline incubated for 90 mins under shaking condition by; assay type: physicochemical; details: 2% DMSO/phosphate buffered saline, read-out: Kinetic_solubility
Outline: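 Maximum kinetic aqueous solubility measured in 2% DMSO/phosphate-buffered saline, pH 7.4.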

MDA-MB-231 = assay: Antiproliferative activity against human MDA-MB-231 cells assessed as cell viability at 10 uM after 48 hrs by celltiter-glo 2D luminescent assay relative to control; assay type: functional; details: read-out: Activity; outline: as §1
[8] = biological target: PI3-kinase p110-alpha/p85-alpha (Homo sapiens, UniProt P42336); assay: Inhibition of human PI3K p110alpha/p85alpha using PIP2 as substrate incubated for 10 mins followed by ATP addition and measured after 30 mins in presence of 10 uM ATP by HTRF assay; assay type: protein-complex assay
Sequence of PI3-kinase p110-alpha/p85-alpha (P27986 whole entry): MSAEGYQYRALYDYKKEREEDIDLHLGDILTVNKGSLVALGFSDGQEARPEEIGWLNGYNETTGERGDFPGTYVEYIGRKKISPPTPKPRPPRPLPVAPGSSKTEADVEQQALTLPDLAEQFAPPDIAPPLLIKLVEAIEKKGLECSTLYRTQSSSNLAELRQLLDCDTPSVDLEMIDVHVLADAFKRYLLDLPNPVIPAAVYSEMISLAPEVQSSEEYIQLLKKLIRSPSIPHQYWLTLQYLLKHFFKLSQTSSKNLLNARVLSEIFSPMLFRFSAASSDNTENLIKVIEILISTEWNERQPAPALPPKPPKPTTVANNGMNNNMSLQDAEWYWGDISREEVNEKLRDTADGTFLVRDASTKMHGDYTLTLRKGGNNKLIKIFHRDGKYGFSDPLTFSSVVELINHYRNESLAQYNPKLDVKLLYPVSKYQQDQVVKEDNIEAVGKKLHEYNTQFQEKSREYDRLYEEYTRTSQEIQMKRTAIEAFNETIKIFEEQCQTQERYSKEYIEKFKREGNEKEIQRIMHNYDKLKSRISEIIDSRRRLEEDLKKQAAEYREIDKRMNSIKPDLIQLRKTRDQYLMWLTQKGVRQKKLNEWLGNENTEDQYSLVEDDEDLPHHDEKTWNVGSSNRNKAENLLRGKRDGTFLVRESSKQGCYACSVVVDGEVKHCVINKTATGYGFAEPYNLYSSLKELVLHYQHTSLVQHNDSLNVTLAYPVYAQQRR
Sequence of PI3-kinase p110-alpha/p85-alpha (P42336 whole entry): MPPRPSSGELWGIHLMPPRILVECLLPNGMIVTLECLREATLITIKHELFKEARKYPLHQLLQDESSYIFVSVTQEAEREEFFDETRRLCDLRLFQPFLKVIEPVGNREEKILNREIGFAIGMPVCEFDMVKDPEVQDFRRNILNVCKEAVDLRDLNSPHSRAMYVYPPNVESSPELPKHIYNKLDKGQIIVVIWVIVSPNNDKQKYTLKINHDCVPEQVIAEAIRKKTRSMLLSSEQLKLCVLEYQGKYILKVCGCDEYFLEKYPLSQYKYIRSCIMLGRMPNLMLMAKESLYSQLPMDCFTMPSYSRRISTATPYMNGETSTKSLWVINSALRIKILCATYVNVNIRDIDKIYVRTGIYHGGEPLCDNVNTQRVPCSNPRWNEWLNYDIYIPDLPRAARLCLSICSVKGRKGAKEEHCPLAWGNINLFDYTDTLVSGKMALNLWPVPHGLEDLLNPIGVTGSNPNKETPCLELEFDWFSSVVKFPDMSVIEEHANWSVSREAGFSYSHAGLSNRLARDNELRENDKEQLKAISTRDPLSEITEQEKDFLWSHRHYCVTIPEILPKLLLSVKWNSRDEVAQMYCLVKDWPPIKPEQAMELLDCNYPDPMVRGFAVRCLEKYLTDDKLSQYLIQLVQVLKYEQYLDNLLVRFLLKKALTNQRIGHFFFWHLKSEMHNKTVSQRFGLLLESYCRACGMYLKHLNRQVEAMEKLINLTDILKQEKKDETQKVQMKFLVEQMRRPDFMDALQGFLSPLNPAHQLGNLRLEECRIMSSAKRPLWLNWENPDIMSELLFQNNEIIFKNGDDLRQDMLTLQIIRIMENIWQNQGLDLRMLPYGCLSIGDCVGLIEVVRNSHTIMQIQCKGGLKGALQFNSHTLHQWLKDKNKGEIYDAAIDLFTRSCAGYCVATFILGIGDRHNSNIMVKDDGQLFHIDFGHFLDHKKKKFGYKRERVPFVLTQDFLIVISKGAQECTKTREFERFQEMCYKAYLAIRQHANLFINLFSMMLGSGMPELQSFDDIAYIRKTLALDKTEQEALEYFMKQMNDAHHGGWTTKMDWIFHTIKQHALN

[9] = biological target: T1, PI3-kinase p110-alpha/p85-alpha (Homo sapiens); assay: Inhibition of human PI3K p110alpha/p85alpha at 10 uM using PIP2 as substrate incubated for 10 mins followed by ATP addition and measured after 30 mins in presence of 10 uM ATP by HTRF assay relative to control; assay type: protein-complex assay
[10] = biological target: T2, Serine/threonine-protein kinase mTOR; assay: Inhibition of human mTOR at 10 uM using 4EBP1 as substrate after 120 mins by [gamma-33P]-ATP assay relative to control; outline: as §2

| half-life at 1 µM [1] [min] | IC50 (MCF7 [2]) [µM] | inhibition [3] | inhibition [5] | solubility kinetic at 1.5 h [7] [µM] | IC50 [8] [µM] | inhibition [9] [%] | inhibition [10] [%] | SMILES | viability at 10 µM (MDA-MB-468) [%] | viability at 10 µM (MCF7 [4]) [%] | viability at 48 h, 10 µM [6] [%] | viability at 10 µM (MDA-MB-231) [%] |
| --- | --- | --- | --- | --- | --- | --- | --- | --- | --- | --- | --- | --- |
| > 60 | 0.3 | Active | Active | 6.1 (≈ 3.33 µg/mL) | 0.0185 | – | – | N=C(N)NS(=O)(=O)c1ccc(NC(=O)Nc2ccc(-c3nc(N4CCOCC4)c4ccccc4n3)cc2)cc1 | 51 | 30 | 92 | 152 |
| > 60 | 0.3 | Active | Active | < 2 | 0.0025 | – | – | CNC(=O)c1ccc(NC(=O)Nc2ccc(-c3nc(N4CCOCC4)c4ccccc4n3)cc2)cc1 | 54 | 12 | 80 | 66 |
| – | – | Active | Active | – | – | – | – | N#Cc1cccc(-c2nc(N3CCOCC3)c3ccccc3n2)c1 | – | – | – | – |
| > 60 | – | Active | Active | 13.6 (≈ 7.92 µg/mL) | – | 83 | – | O=C(Nc1ccc(-c2nc(N3CCOCC3)c3ccccc3n2)cc1)Nc1ccc(S(=O)(=O)Nc2ncccn2)cc1 | – | – | – | – |
| 38.2 | 0.3 | Active | Active | 5.9 (≈ 2.77 µg/mL) | 0.00141 | – | – | O=C(Nc1ccc(CCO)cc1)Nc1ccc(-c2nc(N3CCOCC3)c3ccccc3n2)cc1 | 74 | 7 | 63 | 192 |
| > 60 | – | Active | Active | 4 (≈ 1.93 µg/mL) | – | 77 | 73 | CCC(=O)c1ccc(NC(=O)Nc2ccc(-c3nc(N4CCOCC4)c4ccccc4n3)cc2)cc1 | – | – | – | – |
| > 60 | 0.2 | Active | Active | < 2 | 0.0034 | – | – | NS(=O)(=O)c1ccc(NC(=O)Nc2ccc(-c3nc(N4CCOCC4)c4ccccc4n3)cc2)cc1 | 33 | 8 | 84 | 114 |
| 30.5 | – | Active | Active | < 2 | – | 73 | 81 | CCOC(=O)c1ccc(NC(=O)Nc2ccc(-c3nc(N4CCOCC4)c4ccccc4n3)cc2)cc1 | – | – | – | – |
| 60 | – | Active | Active | 6.9 (≈ 3.58 µg/mL) | 0.0062 | – | – | CS(=O)(=O)Nc1ccc(NC(=O)Nc2ccc(-c3nc(N4CCOCC4)c4ccccc4n3)cc2)cc1 | 66 | 8 | 38 | 137 |
| > 60 | 0.3 | Active | Active | 8.2 (≈ 3.74 µg/mL) | 0.0072 | – | – | O=C(Nc1ccc(-c2nc(N3CCOCC3)c3ccccc3n2)cc1)Nc1cccc(CO)c1 | 47 | 13 | 94 | 138 |
| 44.9 | – | Active | Active | 22.7 (≈ 9.7 µg/mL) | 5.9 | – | – | N=C(N)NS(=O)(=O)c1ccc(Nc2nc(N3CCOCC3)c3ccccc3n2)cc1 | – | – | – | – |
| – | – | Active | Active | – | – | – | – | Oc1ccc(-c2nc(N3CCOCC3)c3ccccc3n2)cn1 | – | – | – | – |
| > 60 | 0.2 | Active | Active | 14.3 (≈ 6.51 µg/mL) | 0.0024 | – | – | O=C(Nc1ccc(CO)cc1)Nc1ccc(-c2nc(N3CCOCC3)c3ccccc3n2)cc1 | 60 | 7 | 86 | 208 |
| – | – | Active | Active | – | – | – | – | NS(=O)(=O)c1ccc(Nc2nc(N3CCOCC3)c3ccccc3n2)cc1 | – | – | – | – |
| – | – | Active | Active | – | – | – | – | O=C(O)c1cccc(-c2nc(N3CCOCC3)c3ccccc3n2)c1 | – | – | – | – |
| > 60 | 1.2 | Active | Active | 8.1 (≈ 3.45 µg/mL) | 0.012 | – | – | O=C(Nc1ccccc1)Nc1ccc(-c2nc(N3CCOCC3)c3ccccc3n2)cc1 | 80 | 35 | 99 | 140 |
| 53.1 | 0.7 | Active | Active | 200 (≈ 78.7 µg/mL) | 0.185 | – | – | O=C(NCCO)Nc1ccc(-c2nc(N3CCOCC3)c3ccccc3n2)cc1 | 65 | 31 | 95 | 146 |
| 8 | – | Active | Active | 192 (≈ 69.8 µg/mL) | 0.186 | – | – | CNC(=O)Nc1ccc(-c2nc(N3CCOCC3)c3ccccc3n2)cc1 | 96 | 34 | 71 | 180 |
| > 60 | 1.8 | Active | Active | 3.1 (≈ 1.82 µg/mL) | 0.0261 | – | – | O=C(Nc1ccc(-c2nc(N3CCOCC3)c3ccccc3n2)cc1)Nc1ccc(S(=O)(=O)Nc2nccs2)cc1 | 59 | 40 | 95 | 140 |
| > 60 | – | Active | Active | 2 (≈ 0.935 µg/mL) | 0.0166 | – | – | CC(=O)c1ccc(NC(=O)Nc2ccc(-c3nc(N4CCOCC4)c4ccccc4n3)cc2)cc1 | 42 | 22 | 20 | 74 |
| 37.8 | – | Active | Active | < 2 | – | 84 | – | O=C(Nc1ccc(-c2nc(N3CCOCC3)c3ccccc3n2)cc1)Nc1ccc(S(=O)(=O)Nc2ccccn2)cc1 | – | – | – | – |
| 24.5 | 1.6 | – | – | 2.7 (≈ 1.15 µg/mL) | 0.114 | – | – | O=C(Nc1ccc(-c2nc(N3CCOCC3)c3ccccc3n2)cc1)Nc1cncnc1 | 56 | 21 | 88 | 138 |
| – | – | Active | Active | – | – | – | – | CC(=O)c1ccc(Nc2nc(N3CCOCC3)c3ccccc3n2)cc1 | – | – | – | – |
| 7.1 | – | – | – | 3.4 (≈ 1.18 µg/mL) | – | – | – | Oc1cccc(-c2nc(N3CCOCC3)c3oc4ncccc4c3n2)c1 [PI-103] | – | – | 42 | – |
| – | – | Active | Active | – | – | – | – | O=S(=O)(Nc1ccccn1)c1ccc(Nc2nc(N3CCOCC3)c3ccccc3n2)cc1 | – | – | – | – |
| – | – | Active | Active | – | – | – | – | CCOC(=O)c1ccc(Nc2nc(N3CCOCC3)c3ccccc3n2)cc1 | – | – | – | – |
| – | – | Active | Active | – | – | – | – | O=S(=O)(Nc1ncccn1)c1ccc(Nc2nc(N3CCOCC3)c3ccccc3n2)cc1 | – | – | – | – |

Reference: ChEMBL document CHEMBL4725466, “Discovery and SAR of Novel Disubstituted Quinazolines as Dual PI3Kalpha/mTOR Inhibitors Targeting Breast Cancer” (ACS Med Chem Lett, 2020)
